From PubChem
Sampled rows, rich in hits. Any-hit rate of the full collection: about 4.1%.
Cl transport mod: KCC2 (human) Cl- transport modulation; Q9H2X9; KCC2 cells, thallium flux FluoZin-2 fluorescence; B-score of Tl+ flux slope (higher = more flux/activation; lower = inhibition) at 10 µM; 190,000 compounds, 2.2% hits;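 active = thallium flux slope and its plate-corrected score both differing from the plate sample mean at a set confidence after two filtering rounds, in either direction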;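 also: slope of fluorescence scaled to starting intensity during 10 to 20 s after thallium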
KCNK3 inh: human KCNK3 channel inhibition, primary screen; O14649; B-score at 10 µM; AID 602410; CHO-KCNK3 thallium flux, FluxOR fluorescence; stronger effect = lower value; 340,000 compounds, 0.84% hits;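 active = B-score under library mean minus 4 SD, starting fluorescence ratio at most library mean plus 5 SD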;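 also: more negative B-score means stronger inhibition of thallium flux through KCNK3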
KCNK9 block: blocks the human KCNK9 two-pore domain potassium channel. Q9NPC2. HEK293 KCNK9, FluxOR thallium flux fluorescence; stronger effect = lower value. B-score at 10 µM. 310,000 compounds, 1.2% hits;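 active = ratio B-score over 3 SD below the library mean, with starting fluorescence within 5 SD of its mean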;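 also: negative B-score means less thallium flux so channel inhibition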
KCNQ1 act: potentiators or activators of human KCNQ1 potassium channel. AID 2648. CHO-K1 KCNQ1, thallium flux FluxOR fluorescence; stronger effect = higher value. P51787. B-score at 10 µM. 310,000 compounds, 0.35% hits;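 active = fluorescence ratio B-score, a plate-corrected score, at least three library SD, with initial intensity B-score within 5 SD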
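Assay system: CHO-K1 cells stably expressing KCNQ1. Medium: assay buffer for compound exposure, DMSO matched across wells. Timing: 37 °C overnight plating, 90-min dark dye load, 20-min compound pretreatment. Signal: kinetic FluxOR fluorescence, 10 s baseline plus 110 s post-stimulus.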
hERG rescue: hERG (human) protection from proarrhythmic block. CHO-hERG, FluxOR thallium flux, dofetilide IC70 present. activation (rescue from dofetilide block), less the hit threshold, % at 10 µM. 310,000 compounds, 0.51% hits. AID 1511;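 active = activation above the mean of controls blocked by dofetilide plus 5 SD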;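 also: thallium influx through hERG after potassium depolarization seen as dye fluorescence rise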
KCNQ1 inh: inhibitors of human KCNQ1 potassium channel; P51787; CHO-K1 KCNQ1, FluxOR thallium flux fluorescence; stronger effect = higher value; B-score at 10 µM; 310,000 compounds, 1.3% hits;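 active = compounds whose thallium flux B-score, printed positive for inhibition, exceeds three library SD while starting fluorescence stays within three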;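 also: channel opened by potassium depolarization with thallium stimulus after 20 min compound exposure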
KCNK9 inh conf: human KCNK9 inhibitor confirmation | inhibition, % at 10 µM | 4,900 compounds, 43% hits | shares compounds with KCNK9 block | HEK293 KCNK9 cells, FluxOR thallium flux fluorescence;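 active = thallium signal inhibited by more than 5 SD of the compound-free buffer control wells, on both duplicate plates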;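 also: 0% = assay buffer control wells without compound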
Kir21 sel: tests whether KCNK9 modulators also affect mouse Kir2.1. shares compounds with KCNK9 block. Kir2.1 cells, FluxOR thallium flux fluorescence. inhibition, % at 10 µM. 4,900 compounds, 4% hits. AID 492993;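 active = thallium signal drop more than 5 SD beyond the mean of the no-compound control wells, seen in both duplicate plates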;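 also: signal is fluorescence rise after thallium addition divided by baseline fluorescence; plate controls were assay buffer only for no effect and full block by chlorpromazine control for full effect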
HEK293 Tl ctr: second counter-screen for KCNK9 modulators: effect in non-induced cells; shares compounds with KCNK9 block; non-induced KCNK9-HEK293, FluxOR thallium flux; inhibition, % at 10 µM; 4,900 compounds, 40% hits; AID 492997;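 active = thallium signal drop beyond 5 SD of the untreated control mean, on both duplicate plates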;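 also: plate controls were buffer only IC0 wells for no effect and SID17386958 at its maximal inhibitory level for full effect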
The depositor's hits bear a star; i = inactive; nt = not tested or not shown.

SMILES | Cl transport mod | KCNK3 inh | KCNK9 block | KCNQ1 act | hERG rescue | KCNQ1 inh | KCNK9 inh conf | Kir21 sel | HEK293 Tl ctr
CCOC(=O)C(N)CSC1CC(=O)N(CCc2ccccc2)C1=O (stereo not drawn) | nt | i | i | i | -6 | i | nt | nt | nt
COc1cccc(NC(=S)N/N=C2/CCCCc3ccccc32)c1 | 24* | i | i | 15* | -9 | i | i | i | i
CCCCOc1ccc(C(=O)N/N=C/c2cn[nH]c2-c2ccc(OC)c(OC)c2)cc1 | -0.47 | i | i | i | -16 | i | nt | nt | nt
Cc1ccc(C)c(CSc2nnc(-c3cccs3)n2Cc2ccco2)c1 | -1.2 | i | -12* | i | -13 | i | 36%* | 61%* | 42%*
CCOc1cc(CNC(C)(C)CO)cc(Br)c1OCc1ccc(Cl)cc1Cl | 1.3 | i | -8.7* | i | -28 | i | 55%* | 53%* | 34%*
CCOc1ccc(C(=O)Nc2ccc(Cc3ccncc3)cc2)cc1Br | -1.3 | i | i | i | -4 | i | i | i | i
CC(C)(C)NC(=O)N1c2ccccc2Sc2ccccc21 | nt | i | i | i | -6 | i | i | i | i
O=S(=O)(c1cccc(Cl)c1Cl)N1CCCCC1 | 2.4 | i | i | i | -18 | i | nt | nt | nt
CCN1CCN(c2ncnc3scc(-c4ccc(OC)cc4)c23)CC1 | nt | i | i | i | -7 | i | nt | nt | nt
Cc1ccccc1CN1C(=O)/C(=C\c2ccc(C(=O)NCCN3CCOCC3)cc2)Sc2ccccc21 | nt | i | i | i | -13 | i | nt | nt | nt
Cc1cc(=O)c(C(=O)O)c(C)n1-c1ccccc1 | nt | i | nt | nt | nt | nt | nt | nt | nt
O=[N+]([O-])c1cc(Cl)ccc1N1CCN(c2cccc(C(F)(F)F)c2)CC1 | -0.43 | i | -12* | i | -15 | i | 75%* | i | 51%*
CC(=O)Nc1ccc2nc(C3CC3)n(Cc3ccc(Cl)cc3)c(=O)c2c1 | -0.057 | i | i | i | -16 | i | nt | nt | nt
CC(O)CNCCNCc1c(OCc2ccccc2)ccc2ccccc12 (stereo not drawn) | -0.8 | i | i | i | -14 | i | nt | nt | nt
CCN(CC)c1ccc(/C=N/OCC(=O)N2CCCc3ccccc32)cc1 | 0.057 | i | i | i | -11 | i | i | i | i
N#Cc1ccccc1NC(=O)COc1ccccc1C(=O)Nc1ccccc1 | nt | i | nt | nt | nt | nt | nt | nt | nt
COc1ccc(/C=C/C(O)=C2/C(=O)N(C)C3(C)CC2c2ccccc2O3)cc1 (stereo not drawn) | nt | i | -10* | i | -12 | i | 41%* | i | 30%*
CC1(CCC(=O)N2CCCC(N3CCN(c4cccc(C(F)(F)F)c4)CC3)C2)CC1 (stereo not drawn) | nt | i | i | i | -17 | i | i | i | i
CC1CCN(c2ccccc2NC(=S)NC(=O)C(C)(C)C)CC1 | 1.6 | i | -10* | i | -8 | i | 42%* | i | 33%*
CCOc1ccc(S(=O)(=O)N2CCN(C(=O)c3cc(C4CC4)nn3-c3ccccc3)CC2)cc1 | nt | i | nt | nt | nt | nt | nt | nt | nt
CN(C(=O)COC(=O)c1cc(=O)[nH]c2ccccc12)c1ccccc1 | nt | i | nt | nt | nt | nt | nt | nt | nt
C=CCc1cc(C)ccc1OCCOCCC(C(=O)OCC)C(=O)OCC | -0.66 | i | i | i | -13 | i | i | i | i
O=[N+]([O-])c1ccc(N/N=C/c2ccc(OCc3cccc4ccccc34)cc2)nc1 | -2.1 | i | -9.3* | i | -7 | i | 42%* | i | i
CCN(C(=O)CSc1cc(C)c2ccccc2n1)c1c(N)n(Cc2ccccc2)c(=O)[nH]c1=O | -0.0019 | i | i | i | 0 | i | nt | nt | nt
